Experimental data from ChEMBL document CHEMBL5678817, “FTBMT, a Novel and Selective GPR52 Agonist, Demonstrates Antipsychotic-Like and Procognitive Effects in Rodents, Revealing a Potential Therapeutic Agent for Schizophrenia” (J Pharmacol Exp Ther, 2017).
Active and inactive are the calls of the source. The rule behind the calls is not given here.

Columns and labels:
Rattus norvegicus = assay: Effect on prolactin level in Wistar rat at 1 mg/kg, po […] by immunoassay; assay type: functional, organism-based
How it was run: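 Male Wistar rats (7 weeks) dosed orally (haloperidol 1 mg/kg among arms) or vehicle. Trunk blood taken into EDTA 1 h later and centrifuged 1600 g, 20 min, 4 °C. Plasma prolactin measured by rat prolactin enzyme immunoassay; n = 4.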

Mus musculus = assay: Antipsychotic activity in methamphetamine-induced hyperactivity in ICR mouse assessed as minimum effective dose administered orally; assay type: functional; settings: route po, read-out: MED

SMILES	Activity (Rattus norvegicus)	minimal effective dose (Mus musculus)
O=C(CCCN1CCC(O)(c2ccc(Cl)cc2)CC1)c1ccc(F)cc1	Active	
Cc1cc2c(s1)Nc1ccccc1N=C2N1CCN(C)CC1 [OLANZAPINE]		1 mg/kg
